# Test results published in ChEMBL document CHEMBL4689842, “EUbOPEN Chemogenomics Library wave 1” (2021).
# System: U2OS
# Assay: Multiplex assay against U2OS
# Type: toxicity, cell-based
# Settings: human
# Method in brief: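 At seeding, live cells were stained with Hoechst33342, BioTracker Green Microtubule Cytoskeleton Dye, MitoTracker Red and Annexin V Alexa Fluor 680. After compound addition they were imaged on a CQ1 microscope at 37°C and 5% CO2, and CellPathfinder machine-learning gating sorted them into Hoechst high-intensity objects or normal cells, with normal cells further split into healthy, pyknosed or fragmented nuclei and pyknosed cells into mitotic or apoptotic. Tubulin, mitochondrial-mass and membrane-permeability phenotypes are given as per cents of cells with healthy nuclei.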
# [1] = 12 h, 1 µM, compound concentration 1 uM, replicate 1
# [2] = 12 h, 1 µM, compound concentration 1 uM, replicate 2
# [3] = 12 h, 10 µM, compound concentration 10 uM, replicate 1
# [4] = 12 h, 10 µM, compound concentration 10 uM, replicate 2
# [5] = 24 h, 1 µM, compound concentration 1 uM, replicate 1
# [6] = 24 h, 1 µM, compound concentration 1 uM, replicate 2
# [7] = 24 h, 10 µM, compound concentration 10 uM, replicate 1
# [8] = 24 h, 10 µM, compound concentration 10 uM, replicate 2
# [9] = 48 h, 1 µM, compound concentration 1 uM, replicate 1
# [10] = 48 h, 1 µM, compound concentration 1 uM, replicate 2
# [11] = 48 h, 10 µM, compound concentration 10 uM, replicate 1
# [12] = 48 h, 10 µM, compound concentration 10 uM, replicate 2
smiles,measurement,setting,value
CC(C)N1CCC(C)(C)c2cc(C#Cc3ccc(C(=O)O)cc3)ccc21,Population Apoptotic (%),[1],30%
same,Population Healthy Nuclei (%),[1],74%
same,Population Hoechst High Intensity Objects (%),[1],12%
same,Population Membrane Permeable-Phenotype (%),[1],3%
same,Population Mitochondria Different-Phenotype (%),[1],4%
same,Population Mitotic Cells (%),[1],70%
same,Population Normal (%),[1],88%
same,Population Pyknosed Nuclei (%),[1],9%
same,Population Tubulin-Different-Phenotype (%),[1],21%
same,Total Cell Count,[1],125
same,Population Apoptotic (%),[2],20%
same,Population Fragmented Nuclei (%),[2],16%
same,Population Healthy Nuclei (%),[2],75%
same,Population Hoechst High Intensity Objects (%),[2],13%
same,Population Membrane Permeable-Phenotype (%),[2],6%
same,Population Mitochondria Different-Phenotype (%),[2],15%
same,Population Mitotic Cells (%),[2],80%
same,Population Normal (%),[2],86%
same,Population Pyknosed Nuclei (%),[2],8%
same,Population Tubulin-Different-Phenotype (%),[2],20%
same,Total Cell Count,[2],69
same,Population Apoptotic (%),[3],60%
same,Population Fragmented Nuclei (%),[3],52%
same,Population Healthy Nuclei (%),[3],43%
same,Population Hoechst High Intensity Objects (%),[3],54%
same,Population Membrane Permeable-Phenotype (%),[3],8%
same,Population Mitochondria Different-Phenotype (%),[3],8%
same,Population Mitotic Cells (%),[3],40%
same,Population Normal (%),[3],45%
same,Population Pyknosed Nuclei (%),[3],4%
same,Population Tubulin-Different-Phenotype (%),[3],13%
same,Total Cell Count,[3],542
same,Population Apoptotic (%),[4],0%
same,Population Fragmented Nuclei (%),[4],55%
same,Population Healthy Nuclei (%),[4],44%
same,Population Hoechst High Intensity Objects (%),[4],71%
same,Population Membrane Permeable-Phenotype (%),[4],4%
same,Population Mitochondria Different-Phenotype (%),[4],14%
same,Population Mitotic Cells (%),[4],0%
same,Population Normal (%),[4],28%
same,Population Pyknosed Nuclei (%),[4],0%
same,Population Tubulin-Different-Phenotype (%),[4],28%
same,Total Cell Count,[4],327
same,Population Apoptotic (%),[5],54%
same,Population Fragmented Nuclei (%),[5],11%
same,Population Healthy Nuclei (%),[5],80%
same,Population Hoechst High Intensity Objects (%),[5],7%
same,Population Membrane Permeable-Phenotype (%),[5],1%
same,Population Mitochondria Different-Phenotype (%),[5],5%
same,Population Mitotic Cells (%),[5],45%
same,Population Normal (%),[5],92%
same,Population Pyknosed Nuclei (%),[5],7%
same,Population Tubulin-Different-Phenotype (%),[5],12%
same,Total Cell Count,[5],156
same,Population Apoptotic (%),[6],50%
same,Population Fragmented Nuclei (%),[6],18%
same,Population Healthy Nuclei (%),[6],76%
same,Population Hoechst High Intensity Objects (%),[6],4%
same,Population Membrane Permeable-Phenotype (%),[6],3%
same,Population Mitochondria Different-Phenotype (%),[6],10%
same,Population Mitotic Cells (%),[6],50%
same,Population Normal (%),[6],95%
same,Population Pyknosed Nuclei (%),[6],5%
same,Population Tubulin-Different-Phenotype (%),[6],18%
same,Total Cell Count,[6],81
same,Population Apoptotic (%),[7],70%
same,Population Fragmented Nuclei (%),[7],47%
same,Population Healthy Nuclei (%),[7],49%
same,Population Hoechst High Intensity Objects (%),[7],48%
same,Population Membrane Permeable-Phenotype (%),[7],4%
same,Population Mitochondria Different-Phenotype (%),[7],6%
same,Population Mitotic Cells (%),[7],30%
same,Population Normal (%),[7],51%
same,Population Pyknosed Nuclei (%),[7],3%
same,Population Tubulin-Different-Phenotype (%),[7],14%
same,Total Cell Count,[7],566
same,Population Apoptotic (%),[8],100%
same,Population Fragmented Nuclei (%),[8],49%
same,Population Healthy Nuclei (%),[8],47%
same,Population Hoechst High Intensity Objects (%),[8],66%
same,Population Membrane Permeable-Phenotype (%),[8],3%
same,Population Mitochondria Different-Phenotype (%),[8],3%
same,Population Mitotic Cells (%),[8],0%
same,Population Normal (%),[8],33%
same,Population Pyknosed Nuclei (%),[8],2%
same,Population Tubulin-Different-Phenotype (%),[8],26%
same,Total Cell Count,[8],352
same,Population Apoptotic (%),[9],25%
same,Population Fragmented Nuclei (%),[9],6%
same,Population Healthy Nuclei (%),[9],90%
same,Population Membrane Permeable-Phenotype (%),[9],3%
same,Population Mitochondria Different-Phenotype (%),[9],5%
same,Population Mitotic Cells (%),[9],75%
same,Population Pyknosed Nuclei (%),[9],3%
same,Population Tubulin-Different-Phenotype (%),[9],17%
same,Total Cell Count,[9],245
same,Population Apoptotic (%),[10],33%
same,Population Fragmented Nuclei (%),[10],14%
same,Population Healthy Nuclei (%),[10],83%
same,Population Hoechst High Intensity Objects (%),[10],6%
same,Population Membrane Permeable-Phenotype (%),[10],4%
same,Population Mitochondria Different-Phenotype (%),[10],9%
same,Population Mitotic Cells (%),[10],66%
same,Population Normal (%),[10],93%
same,Population Pyknosed Nuclei (%),[10],2%
same,Population Tubulin-Different-Phenotype (%),[10],20%
same,Total Cell Count,[10],122
same,Population Apoptotic (%),[11],30%
same,Population Fragmented Nuclei (%),[11],38%
same,Population Healthy Nuclei (%),[11],57%
same,Population Hoechst High Intensity Objects (%),[11],38%
same,Population Membrane Permeable-Phenotype (%),[11],1%
same,Population Mitochondria Different-Phenotype (%),[11],10%
same,Population Mitotic Cells (%),[11],69%
same,Population Normal (%),[11],61%
same,Population Pyknosed Nuclei (%),[11],3%
same,Population Tubulin-Different-Phenotype (%),[11],12%
same,Total Cell Count,[11],653
same,Population Apoptotic (%),[12],100%
same,Population Fragmented Nuclei (%),[12],44%
same,Population Healthy Nuclei (%),[12],55%
same,Population Hoechst High Intensity Objects (%),[12],57%
same,Population Membrane Permeable-Phenotype (%),[12],2%
same,Population Mitochondria Different-Phenotype (%),[12],8%
same,Population Mitotic Cells (%),[12],0%
same,Population Normal (%),[12],42%
same,Population Pyknosed Nuclei (%),[12],0%
same,Population Tubulin-Different-Phenotype (%),[12],28%
same,Total Cell Count,[12],411
